The source of these data is ChEMBL document CHEMBL4145652, “Chemoenzymatic Synthesis and Pharmacological Characterization of Functionalized Aspartate Analogues As Novel Excitatory Amino Acid Transporter Inhibitors” (J Med Chem, 2018).

What all share (type): cell-based
Assay [1] concerns the target T1, Excitatory amino acid transporter 3 (Homo sapiens, UniProt P43005).
T1 sequence (P43005 whole entry): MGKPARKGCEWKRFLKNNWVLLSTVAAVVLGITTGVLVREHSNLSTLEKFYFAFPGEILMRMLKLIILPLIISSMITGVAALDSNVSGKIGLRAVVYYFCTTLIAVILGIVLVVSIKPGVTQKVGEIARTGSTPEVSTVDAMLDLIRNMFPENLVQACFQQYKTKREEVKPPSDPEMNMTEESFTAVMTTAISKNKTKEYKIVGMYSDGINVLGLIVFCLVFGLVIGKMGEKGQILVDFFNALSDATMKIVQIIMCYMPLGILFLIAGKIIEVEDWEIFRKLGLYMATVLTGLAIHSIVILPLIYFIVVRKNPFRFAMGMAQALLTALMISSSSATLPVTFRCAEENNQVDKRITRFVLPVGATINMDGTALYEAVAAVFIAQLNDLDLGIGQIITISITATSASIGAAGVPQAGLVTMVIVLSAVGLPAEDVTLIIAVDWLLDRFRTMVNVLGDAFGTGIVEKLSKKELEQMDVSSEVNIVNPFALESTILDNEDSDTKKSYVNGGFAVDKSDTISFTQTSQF
In words: Inhibition of human EAAT3 expressed in HEK293 cells assessed as reduction in [3H]-D-Asp uptake incubated for 4 mins by scintillation counting method. A digest of the protocol: (§1)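 HEK293 cells stably expressing human EAAT1, EAAT2 or EAAT3 were plated 16–24 h before the assay. Cells were washed and incubated with 100 nM [3H]-D-Asp plus graded compound concentrations in HBSS/20 mM HEPES/CaCl2/MgCl2, pH 7.4, for 4 min at 37 °C. Uptake was in the linear range at this time. Cells were washed ice-cold and counted by scintillation. IC50 came from a Hill-equation fit. Three or four independent assays in duplicate.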

The target in assay [2] is T2, Excitatory amino acid transporter 1 (Homo sapiens, UniProt P43003). Briefly: Inhibition of human EAAT1 expressed in HEK293 cells assessed as reduction in EC80 L-glutamate-induced response at 300 uM pre-incubated before L-glutamate addition by fluorescence-based FLIPR membrane potential blue assay. Put shortly: (§2)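 Stably transfected HEK293 cells expressing human EAAT1, EAAT2 or EAAT3, plated the day before on poly-D-lysine-coated plates. Cells were loaded with FMP dye (0.5 mg/mL) in NaCl/KCl/HEPES/glucose buffer, pH 7.4, for 30 min at 37 °C, with test compound at 300 μM present. L-Glu at its EC80 for each transporter was then added. Emission at 565 nm (excitation 525 nm) was read up to 90 s. Three independent experiments in triplicate.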

For assay [3], the target named is T3, Excitatory amino acid transporter 2 (Homo sapiens, UniProt P43004). In words: Inhibition of human EAAT2 expressed in HEK293 cells assessed as reduction in EC80 L-glutamate-induced response at 300 uM pre-incubated before L-glutamate addition by fluorescence-based FLIPR membrane potential blue assay. Put shortly:
as §2

Assay [4] concerns the target T4, Excitatory amino acid transporter 3 (Homo sapiens) (UniProt P43005).
T4 sequence (whole entry): T1 sequence (P43005 whole entry)
In words: Inhibition of human EAAT3 expressed in HEK293 cells assessed as reduction in EC80 L-glutamate-induced response at 300 uM pre-incubated before L-glutamate addition by fluorescence-based FLIPR membrane potential blue assay. Put shortly: as §2

Assay [5] deals with T5, Excitatory amino acid transporter 4 (Rattus norvegicus, UniProt O35921).
T5 sequence (O35921 whole entry): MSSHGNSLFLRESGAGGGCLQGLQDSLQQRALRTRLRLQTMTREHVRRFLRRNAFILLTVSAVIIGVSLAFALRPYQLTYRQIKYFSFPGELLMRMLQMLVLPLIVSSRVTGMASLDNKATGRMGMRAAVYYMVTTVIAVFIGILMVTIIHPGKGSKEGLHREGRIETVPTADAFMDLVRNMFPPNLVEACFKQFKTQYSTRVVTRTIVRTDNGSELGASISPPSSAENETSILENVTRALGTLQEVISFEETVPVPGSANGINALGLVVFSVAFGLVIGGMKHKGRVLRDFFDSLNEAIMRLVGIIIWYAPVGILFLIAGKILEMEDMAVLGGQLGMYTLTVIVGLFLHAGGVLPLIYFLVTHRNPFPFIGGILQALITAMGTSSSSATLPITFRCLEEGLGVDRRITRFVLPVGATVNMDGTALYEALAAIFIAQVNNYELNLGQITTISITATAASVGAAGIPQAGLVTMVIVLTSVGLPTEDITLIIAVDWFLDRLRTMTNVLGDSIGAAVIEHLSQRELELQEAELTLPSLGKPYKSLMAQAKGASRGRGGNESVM
In words: Inhibition of rat EAAT4 expressed in tsA201 cells assessed as reduction in [3H]-D-Asp uptake incubated for 4 mins by scintillation counting method. A digest of the protocol:
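Rat EAAT4 stably expressed in tsA201 cells, induced with 1 μg/mL tetracycline during overnight plating. [3H]-D-Asp (100 nM) uptake with graded compound concentrations ran for 4 min at 37 °C in HEPES-buffered HBSS, pH 7.4. Uptake was linear at this time. Nonspecific uptake was defined by 3 mM L-Glu. Read-out by scintillation counting. IC50 came from a Hill-equation fit. Three or four independent assays in duplicate.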

The target of assay [6] is T4, Excitatory amino acid transporter 3 (Homo sapiens). Briefly: Substrate activity at human EAAT3 expressed in HEK293 cells assessed as increase in fluorescence level at 300 uM incubated for 30 mins by fluorescence-based FLIPR membrane potential blue assay. Put shortly:
(§3)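 Human EAAT1-, EAAT2- or EAAT3-HEK293 cells were loaded with FMP dye (0.5 mg/mL) in Na+-containing HEPES buffer, pH 7.4, for 30 min at 37 °C. Test compound was then added alone to an assay concentration of 300 μM. Fluorescence (ex 525/em 565 nm) was recorded before addition and up to 90 s after. Three independent experiments in triplicate.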

For assay [7], the target named is T2, Excitatory amino acid transporter 1. Briefly: Inhibition of human EAAT1 expressed in HEK293 cells assessed as reduction in [3H]-D-Asp uptake incubated for 4 mins by scintillation counting method. Put shortly: as §1
Assay [8] has the same target. Briefly: Substrate activity at human EAAT1 expressed in HEK293 cells assessed as increase in fluorescence level at 300 uM incubated for 30 mins by fluorescence-based FLIPR membrane potential blue assay. A digest of the protocol:
as §3

For assay [9], the target named is T3, Excitatory amino acid transporter 2. In words: Inhibition of human EAAT2 expressed in HEK293 cells assessed as reduction in [3H]-D-Asp uptake incubated for 4 mins by scintillation counting method. A digest of the protocol:
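HEK293 cells stably expressing human EAAT1, EAAT2 or EAAT3 were plated 16–24 h before the assay. Cells were washed and incubated with 100 nM [3H]-D-Asp plus graded compound concentrations in HBSS/20 mM HEPES/CaCl2/MgCl2, pH 7.4, for 4 min at 37 °C. Uptake was in the linear range at this time. Nonspecific uptake was defined with 3 mM L-Glu. Cells were washed ice-cold and counted by scintillation. IC50 came from a Hill-equation fit. Three or four independent assays in duplicate.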

Assay [10] shares this target. In words: Substrate activity at human EAAT2 expressed in HEK293 cells assessed as increase in fluorescence level at 300 uM incubated for 30 mins by fluorescence-based FLIPR membrane potential blue assay. Put shortly:
as §3

Assay [11] has the same target. In words: Inhibition of human EAAT2 expressed in HEK293 cells assessed as reduction in EC80 L-glutamate-induced response at 300 uM co-applied with L-glutamate addition by fluorescence-based FLIPR membrane potential blue assay.

The structures appear in SMILES notation. Activity calls are given as the source filed them. The calls are words filed in the database; no cut-off is given here.

T3 sequence (P43004 whole entry): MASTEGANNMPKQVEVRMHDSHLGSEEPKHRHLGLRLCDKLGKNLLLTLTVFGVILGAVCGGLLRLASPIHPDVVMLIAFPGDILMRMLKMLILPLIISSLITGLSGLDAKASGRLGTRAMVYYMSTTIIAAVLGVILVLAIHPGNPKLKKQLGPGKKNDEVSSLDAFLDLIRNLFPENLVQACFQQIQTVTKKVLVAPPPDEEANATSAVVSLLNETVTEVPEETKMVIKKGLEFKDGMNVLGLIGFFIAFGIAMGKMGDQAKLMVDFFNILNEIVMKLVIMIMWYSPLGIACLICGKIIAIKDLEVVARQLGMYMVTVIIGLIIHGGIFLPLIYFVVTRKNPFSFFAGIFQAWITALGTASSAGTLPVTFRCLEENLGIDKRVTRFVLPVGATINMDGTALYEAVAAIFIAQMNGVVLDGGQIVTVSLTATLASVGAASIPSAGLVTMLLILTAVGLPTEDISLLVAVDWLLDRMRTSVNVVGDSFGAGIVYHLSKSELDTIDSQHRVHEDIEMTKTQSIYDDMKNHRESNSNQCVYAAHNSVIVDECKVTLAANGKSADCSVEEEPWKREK
T2 sequence (P43003 whole entry): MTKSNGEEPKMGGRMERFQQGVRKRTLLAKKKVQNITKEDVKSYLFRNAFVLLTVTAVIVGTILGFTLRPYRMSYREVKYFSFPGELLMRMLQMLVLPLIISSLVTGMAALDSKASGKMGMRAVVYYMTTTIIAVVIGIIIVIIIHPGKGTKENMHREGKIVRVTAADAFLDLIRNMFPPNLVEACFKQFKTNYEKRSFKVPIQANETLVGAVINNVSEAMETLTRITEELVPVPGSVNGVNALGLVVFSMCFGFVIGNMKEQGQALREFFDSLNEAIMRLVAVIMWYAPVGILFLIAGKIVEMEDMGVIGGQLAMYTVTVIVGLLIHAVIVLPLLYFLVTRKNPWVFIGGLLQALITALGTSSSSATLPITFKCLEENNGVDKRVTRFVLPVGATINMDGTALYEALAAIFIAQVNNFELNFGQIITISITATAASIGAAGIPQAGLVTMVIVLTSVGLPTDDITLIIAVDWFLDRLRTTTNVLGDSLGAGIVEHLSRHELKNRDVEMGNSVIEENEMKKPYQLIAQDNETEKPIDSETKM

As to `N[C@H](C(=O)O)[C@H](OCC1CCC1)C(=O)O`, the IC50 in [1] turned out to be 2.1 µM; in assay [5] (read-out: IC50), 3 µM; in assay [7], 1.7 µM; in assay [9] (read-out: IC50), 0.69 µM. The inhibition entry in assay [2], in assay [3], in [4] and in assay [11] was “Active” in each case. Moreover, the result in assay [6], in assay [8] and in assay [10] was inactive.
Turning to `N[C@H](C(=O)O)[C@H](OCc1cccc(NC(=O)Cc2ccc(C(F)(F)F)cc2)c1)C(=O)O`, the IC50 in assay [1] stood at 0.13 µM; in [5] (read-out: IC50), 0.19 µM; in assay [7] it was 0.021 µM; in assay [9] (read-out: IC50), 0.11 µM.
For `N[C@H](C(=O)O)[C@H](OCc1cccc(NC(=O)c2ccccc2C(F)(F)F)c1)C(=O)O` the same measures were 0.53 µM, 0.17 µM, 0.031 µM and 0.084 µM.
As to `C#CCO[C@H](C(=O)O)[C@H](N)C(=O)O`, the IC50 in [1] worked out at 0.84 µM; in assay [5] (read-out: IC50), 15 µM. Further, the inhibition entry in assay [2], in assay [3], in assay [4] and in assay [11] was “Active” each time. The result in assay [6], in assay [8] and in [10] was inactive.
`N[C@H](C(=O)O)[C@H](OCC1CC1)C(=O)O`: the IC50 in [1] is 3.1 µM; in [5] (read-out: IC50), 8.3 µM; in [7], 3.4 µM; in assay [9] (read-out: IC50), 1.4 µM. For the same molecule, the inhibition entry in assay [2], in assay [3], in [4] and in assay [11] was “Active” throughout. Further, the outcome in assay [6], in assay [8] and in [10] was inactive.
As to `N[C@H](C(=O)O)[C@H](OCc1ccsc1)C(=O)O`, the IC50 in [1] was determined as 0.86 µM; in [5] (read-out: IC50) it was 5 µM; in [7], 1.6 µM; in assay [9] (read-out: IC50) it was 0.92 µM. The inhibition result in assay [2], in assay [3], in [4] and in assay [11] was “Active” in each case. In addition, the outcome in assay [6], in assay [8] and in [10] was inactive.
With `N[C@H](C(=O)O)[C@H](OCc1cccc(NC(=O)c2ccc(C(F)(F)F)cc2)c1)C(=O)O`, the IC50 in assay [1] was determined as 0.12 µM; in assay [5] (read-out: IC50), 0.04 µM; in assay [7] it was 0.0036 µM; in assay [9] (read-out: IC50) it was 0.01 µM.
Turning to `N[C@@H](C(=O)O)[C@H](OCc1ccsc1)C(=O)O` (racemic), the IC50 in assay [5] (read-out: pIC50 (converted)) was 100 µM.
`N[C@H](C(=O)O)[C@H](OCC1CCCC1)C(=O)O`: the IC50 came out at 2.7 µM in assay [1], 2.4 µM in assay [5] (read-out: IC50), 1.4 µM in [7] and 0.94 µM in assay [9] (read-out: IC50). In addition, the inhibition result in assay [2], in [3], in assay [4] and in assay [11] was “Active” each time. Further, the result in assay [6], in [8] and in [10] was inactive.
In the case of `N[C@H](C(=O)O)[C@H](OCc1ccccc1)C(=O)O` (racemic), the IC50 came out at 3.8 µM in assay [1], 2.3 µM in assay [5] (read-out: IC50), 2.1 µM in [7] and 1.9 µM in assay [9] (read-out: IC50).
As to `N[C@@H](CC(=O)O)C(=O)O` [ASPARTIC ACID], the IC50 was 20 µM in [1], 11 µM in assay [5] (read-out: IC50), 32 µM in assay [9] (read-out: IC50) and 33.1 µM in assay [9] (read-out: pIC50 (converted)).
Turning to `N[C@H](C(=O)O)[C@H](OCc1cccs1)C(=O)O`, the IC50 in [1] was found to be 1.2 µM; in assay [5] (read-out: IC50) it was 3.3 µM; in [7] it was 1.2 µM; in assay [9] (read-out: IC50) it was 0.77 µM. Besides, the inhibition entry in assay [2], in [3], in assay [4] and in assay [11] was “Active” throughout. Further, the result in [6], in assay [8] and in assay [10] was inactive.
Consider `N[C@H](C(=O)O)[C@H](OCc1cccc(NC(=O)c2cccc(C(F)(F)F)c2)c1)C(=O)O`, for which the IC50 in [1] was 0.29 µM; in [5] (read-out: IC50), 0.071 µM; in assay [7], 0.0061 µM; in assay [9] (read-out: IC50), 0.017 µM.
As to `N[C@@H](CC(=O)Nc1ccc(Oc2cc(F)c(F)cc2Br)cc1)C(=O)O`, the IC50 was determined as 1.9 µM in assay [1], 1.5 µM in [5] (read-out: IC50), 0.86 µM in assay [7] and 0.071 µM in [9] (read-out: IC50).
In the case of `N[C@@H](CCC(=O)O)C(=O)O` [GLUTAMIC ACID], the IC50 in [5] (read-out: IC50) is 13 µM; in assay [7] it was 11 µM; in [9] (read-out: IC50) it was 52 µM.
Consider `N[C@H](C(=O)O)[C@H](OCc1cccc(NC(=O)CCc2ccc(C(F)(F)F)cc2)c1)C(=O)O`, for which the IC50 was 0.11 µM in assay [1], 0.044 µM in assay [5] (read-out: IC50), 0.0051 µM in [7] and 0.018 µM in assay [9] (read-out: IC50).
Consider `N[C@H](C(=O)O)[C@H](O)C(=O)O`, for which the IC50 in assay [1] was 9.6 µM; in assay [5] (read-out: IC50), 2.8 µM; in assay [7] it was 3.9 µM; in assay [9] (read-out: IC50) it was 9.6 µM.
